For 17 compounds, level, % of control and Activity results are on record in ChEMBL document CHEMBL1122148, “Affinity therapeutics. 1. Selective incorporation of 2-thiouracil derivatives in murine melanomas. Cytostatic activity of 2-thiouracil arotinoids, 2-thiouracil retinoids, arotinoids, and retinoids” (1982).

For experiment [1], the system named is S91. Briefly: Growth inhibition of Cloudman S91 Melanoma cells at 1 uM drug concentration; values are per cent of control. The conditions noted are these: Mus musculus.
In experiment [2] the test system is S91. The experiment can be described thus: Growth inhibition of Cloudman S91 Melanoma cells at 10 uM drug concentration; values are per cent of control. The following applies: Mus musculus.
The test system of experiment [3] is Mus musculus. The experiment can be described thus: Cloudman S 91 melanoma tumor and organ incorporation of radioactivity 48 hr after 2.2 microCi dose injected intramuscularly in mouse liver. Type of experiment: functional. An outline of the steps:
(§1)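 Cloudman S 91 cells in culture (3×10^6) were implanted subcutaneously into the right flank of DBA/2 mice. After 2 weeks the tumors were about 6×7 mm. The ³⁵S-labelled thiouracil was given intramuscularly into the right thigh, and mice were killed 48 h later. Four samples were taken per tumor and one per organ. Tissue was solubilized at 37 °C for 16 h, bleached, and counted by liquid scintillation. Results are radioactivity per mg wet weight.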

The test system of experiment [4] is Mus musculus. The experiment can be described thus: Cloudman S 91 melanoma tumor and organ incorporation of radioactivity 48 hr after 2.2 microCi dose injected intramuscularly in mouse kidney. It is filed as functional. An outline of the steps:
as §1

Experiment [5] has as its system Mus musculus. Briefly: Cloudman S 91 melanoma tumor and organ incorporation of radioactivity 48 hr after 2.2 microCi dose injected intramuscularly in mouse spleen. It is filed as functional. An outline of the steps: as §1
In experiment [6] the test system is Mus musculus. Briefly: Harding Passey melanoma tumor and organ incorporation of radioactivity 48 hr after 2.2 microCi dose injected intramuscularly in mouse spleen. Type of experiment: functional. An outline of the steps:
(§2)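 Harding Passey melanoma tissue (strongly melanized) was minced, and the brei was implanted subcutaneously into the right flank of DBA/2 mice. Tumors reached about 6×7 mm by 2 weeks. The ³⁵S-labelled thiouracil was injected intramuscularly into the right thigh, and animals were killed 48 h later. Four samples were taken per tumor and one per organ. Tissue was solubilized at 37 °C for 16 h, bleached, and scintillation-counted. Results are radioactivity per mg wet weight.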

The subject of experiment [7] is Mus musculus. Briefly: Harding Passey melanoma tumor and organ incorporation of radioactivity 48 hr after 2.2 microCi dose injected intramuscularly in mouse eye. It is filed as functional. An outline of the steps:
as §2

Experiment [8] has as its system Mus musculus. The experiment can be described thus: Harding Passey melanoma tumor and organ incorporation of radioactivity 48 hr after 2.2 microCi dose injected intramuscularly in mouse liver. Type of experiment: functional. An outline of the steps: as §2
Experiment [9] relates to Mus musculus. Briefly: Cloudman S 91 melanoma tumor and organ incorporation of radioactivity 48 hr after 2.2 microCi dose injected intramuscularly in mouse tumor. It is filed as functional. An outline of the steps: as §1
Experiment [10] deals with Mus musculus. The experiment can be described thus: Cloudman S 91 melanoma tumor and organ incorporation of radioactivity 48 hr after 2.2 microCi dose injected intramuscularly in mouse lung. Type of experiment: functional. An outline of the steps:
as §1

In experiment [11] the test system is Mus musculus. The experiment can be described thus: Cloudman S 91 melanoma tumor and organ incorporation of radioactivity 48 h after 2.2 microCi dose injected intramuscularly in mouse eye. It is filed as functional. An outline of the steps: as §1
Experiment [12] has as its system Mus musculus. Briefly: Harding Passey melanoma tumor and organ incorporation of radioactivity 48 hr after 2.2 microCi dose injected intramuscularly in mouse kidney. Type of experiment: functional. An outline of the steps:
as §2

For experiment [13], the system named is Mus musculus. The experiment can be described thus: Harding Passey melanoma tumor and organ incorporation of radioactivity 48 hr after 2.2 microCi dose injected intramuscularly in mouse tumor. It is filed as functional. An outline of the steps: as §2
In experiment [14] the test system is Mus musculus. Briefly: Harding Passey melanoma tumor and organ incorporation of radioactivity 48 hr after 2.2 microCi dose injected intramuscularly in mouse lung. It is filed as functional. An outline of the steps: as §2
Experiment [15] deals with Mus musculus. Briefly: Cloudman S 91 melanoma tumor and organ incorporation of radioactivity 48 hr after 1.4 microCi dose injected intramuscularly in mouse eye. Type of experiment: functional. An outline of the steps: as §1
Experiment [16] deals with Mus musculus. Briefly: Cloudman S 91 melanoma tumor and organ incorporation of radioactivity 48 hr after 1.4 microCi dose injected intramuscularly in mouse liver. Type of experiment: functional. An outline of the steps: as §1
The test system of experiment [17] is Mus musculus. Briefly: Cloudman S 91 melanoma tumor and organ incorporation of radioactivity 48 hr after 1.4 microCi dose injected intramuscularly in mouse tumor. Type of experiment: functional. An outline of the steps: as §1
The subject of experiment [18] is Mus musculus. Briefly: Harding Passey melanoma tumor and organ incorporation of radioactivity 48 hr after 1.4 microCi dose injected intramuscularly in mouse kidney. Type of experiment: functional. An outline of the steps:
as §2

In experiment [19] the test system is Mus musculus. Briefly: Harding Passey melanoma tumor and organ incorporation of radioactivity 48 hr after 1.4 microCi dose injected intramuscularly in mouse spleen. It is filed as functional. An outline of the steps: as §2
Experiment [20] has as its system Mus musculus. The experiment can be described thus: Harding Passey melanoma tumor and organ incorporation of radioactivity 48 hr after 1.4 microCi dose injected intramuscularly in mouse lung. Type of experiment: functional. An outline of the steps: as §2
The subject of experiment [21] is Mus musculus. The experiment can be described thus: Cloudman S 91 melanoma tumor and organ incorporation of radioactivity 48 hr after 1.4 microCi dose injected intramuscularly in mouse spleen. It is filed as functional. An outline of the steps: as §1
In experiment [22] the test system is Mus musculus. Briefly: Cloudman S 91 melanoma tumor and organ incorporation of radioactivity 48 hr after 1.4 microCi dose injected intramuscularly in mouse kidney. It is filed as functional. An outline of the steps:
as §1

For experiment [23], the system named is Mus musculus. Briefly: Harding Passey melanoma tumor and organ incorporation of radioactivity 48 hr after 1.4 microCi dose injected intramuscularly in mouse liver. It is filed as functional. An outline of the steps: as §2
Experiment [24] concerns Mus musculus. Briefly: Harding Passey melanoma tumor and organ incorporation of radioactivity 48 hr after 1.4 microCi dose injected intramuscularly in mouse eye. It is filed as functional. An outline of the steps: as §2
Experiment [25] concerns Mus musculus. Briefly: Harding Passey melanoma tumor and organ incorporation of radioactivity 48 hr after 1.4 microCi dose injected intramuscularly in mouse tumor. It is filed as functional. An outline of the steps: as §2
The subject of experiment [26] is Mus musculus. Briefly: Cloudman S 91 melanoma tumor and organ incorporation of radioactivity 48 h after 1.4 microCi dose injected intramuscularly in mouse lung. It is filed as functional. An outline of the steps:
as §1

Experiment [27] deals with Mus musculus. Briefly: Harding Passey melanoma tumor and organ incorporation of radioactivity 48 hr after 5.1 microCi dose injected intramuscularly in mouse lung. Type of experiment: functional. An outline of the steps:
as §2

The subject of experiment [28] is Mus musculus. Briefly: Harding Passey melanoma tumor and organ incorporation of radioactivity 48 hr after 5.1 microCi dose injected intramuscularly in mouse liver. It is filed as functional. An outline of the steps: as §2
Experiment [29] has as its system Mus musculus. The experiment can be described thus: Harding Passey melanoma tumor and organ incorporation of radioactivity 48 hr after 5.1 microCi dose injected intramuscularly in mouse spleen. It is filed as functional. An outline of the steps: as §2
The subject of experiment [30] is Mus musculus. The experiment can be described thus: Harding Passey melanoma tumor and organ incorporation of radioactivity 48 hr after 5.1 microCi dose injected intramuscularly in mouse kidney. Type of experiment: functional. An outline of the steps:
as §2

Experiment [31] concerns Mus musculus. The experiment can be described thus: Harding Passey melanoma tumor and organ incorporation of radioactivity 48 hr after 5.1 microCi dose injected intramuscularly in mouse tumor. It is filed as functional. An outline of the steps: as §2
Experiment [32] relates to Mus musculus. Briefly: Harding Passey melanoma tumor and organ incorporation of radioactivity 48 hr after 5.1 microCi dose injected intramuscularly in mouse eye. Type of experiment: functional. An outline of the steps: as §2

Compound `N#CSCCCCc1cnc(S)nc1O` yielded a level, % of control at 1 µM in experiment [1] of 93%. Moreover, the level, % of control at 10 µM in experiment [2] was determined as 100%.

Compound `O=Cc1ccc(C(=O)OCCCCc2cnc(S)nc2O)cc1` returned a level, % of control at 1 µM in [1] of 118%. In experiment [2], this compound showed a level, % of control at 10 µM of 98%.

In experiment [1], `C/C=C/C=C/C(=O)OCCCCc1cnc(S)nc1O` displayed a level, % of control at 1 µM of 139%. In experiment [2], this compound yielded a level, % of control at 10 µM of 94%.

Regarding `OCCCCc1cnc(S)nc1O`, the Activity in [3] was 6.1 c.p.m. min-1 mg-1; in experiment [4], 8 c.p.m. min-1 mg-1; in experiment [5], 1.5 c.p.m. min-1 mg-1; in [6] it was 1.5 c.p.m. min-1 mg-1; in experiment [7], 2.6 c.p.m. min-1 mg-1; in [8], 8.8 c.p.m. min-1 mg-1. Also, the Activity in experiment [9] came to 7.6 c.p.m. min-1 mg-1; in [10], 3 c.p.m. min-1 mg-1; in [11] it was 2.7 c.p.m. min-1 mg-1; in experiment [12], 26.1 c.p.m. min-1 mg-1; in experiment [13], 24.8 c.p.m. min-1 mg-1; in experiment [14] it was 4 c.p.m. min-1 mg-1. The compound also had a level, % of control at 1 µM in experiment [1] of 81%. For the same compound, in [2], the level, % of control at 10 µM worked out at 82%.

In [1], `O=C1CCCC/C1=C/CCCc1cnc(S)nc1O` gave a level, % of control at 1 µM of 87%. This compound returned a level, % of control at 10 µM in experiment [2] of 89%.

The compound `CC(=O)OCCCCc1cnc(S)nc1O` returned a level, % of control at 1 µM in experiment [1] of 90%. The compound also yielded a level, % of control at 10 µM in experiment [2] of 94%.

In the case of `CCOC(=O)c1ccc(/C=C(\C)c2ccc3c(c2)CCCC3)cc1`, in [1], the level, % of control at 1 µM amounted to 81%. In experiment [2], this compound registered a level, % of control at 10 µM of 97%.

With `C/C(=C\c1ccc(C(=O)OCCCCc2cnc(S)nc2O)cc1)c1ccc2c(c1)CCCC2`, the Activity in experiment [15] is 1.8 c.p.m. min-1 mg-1; in [16] it was 6.1 c.p.m. min-1 mg-1; in [17] it was 4.4 c.p.m. min-1 mg-1; in experiment [18] it was 6.6 c.p.m. min-1 mg-1; in experiment [19], 1.2 c.p.m. min-1 mg-1; in experiment [20] it was 3.7 c.p.m. min-1 mg-1. Moreover, the Activity in experiment [21] was determined as 1.7 c.p.m. min-1 mg-1; in experiment [22] it was 4.5 c.p.m. min-1 mg-1; in [23], 9.9 c.p.m. min-1 mg-1; in experiment [24], 1.9 c.p.m. min-1 mg-1; in experiment [25] it was 10.6 c.p.m. min-1 mg-1; in experiment [26], 3.2 c.p.m. min-1 mg-1. In addition, the level, % of control at 1 µM in experiment [1] came out at 78%. The same compound returned a level, % of control at 10 µM in experiment [2] of 103%.

The compound `O=Cc1ccc(C(=O)OCCc2cnc(S)nc2O)cc1` registered a level, % of control at 1 µM in experiment [1] of 82%. The compound further registered a level, % of control at 10 µM in experiment [2] of 83%.

As for `C/C(=C\c1ccc(C(=O)OCCCCc2cnc(S)nc2O)cc1)c1ccc2c(c1)C(C)(C)CCC2(C)C`, in [1], the level, % of control at 1 µM turned out to be 146%. Besides, the level, % of control at 10 µM in [2] amounted to 84%.

Take `CC1=C(/C=C/C(C)=C/C=C/C(C)=C/C(=O)OCCCCc2cnc(S)nc2O)C(C)(C)CCC1`: the level, % of control at 1 µM in experiment [1] worked out at 73%.

In turn, `C/C(=C\c1ccc(C(=O)O)cc1)c1ccc2c(c1)C(C)(C)CCC2(C)C` gave a level, % of control at 1 µM in experiment [1] of 122%. The compound further had a level, % of control at 10 µM in experiment [2] of 98%.

In turn, `CC(O)Cc1cnc(S)nc1O` (configuration not stated) displayed a level, % of control at 1 µM in experiment [1] of 134%. In experiment [2], the level, % of control at 10 µM was 106%.

As for `Oc1nc(S)ncc1CCCCBr`, the level, % of control at 1 µM in experiment [1] worked out at 109%. Besides, the level, % of control at 10 µM in experiment [2] was determined as 100%.

`CCOC(=O)c1ccc(/C=C(\C)c2ccc3c(c2)C(C)(C)CCC3(C)C)cc1` [AROTINOID] came in with a level, % of control at 1 µM in experiment [1] of 134%. The level, % of control at 10 µM in experiment [2] is 98%.

Consider `O=c1cc[nH]c(=S)[nH]1` [THIOURACIL], for which the Activity in experiment [27] was determined as 4.7 c.p.m. min-1 mg-1; in experiment [28], 20.5 c.p.m. min-1 mg-1; in experiment [29], 2.7 c.p.m. min-1 mg-1; in [30], 22.3 c.p.m. min-1 mg-1; in experiment [31], 153.3 c.p.m. min-1 mg-1; in experiment [32], 23.1 c.p.m. min-1 mg-1. In addition, the level, % of control at 1 µM in experiment [1] amounted to 97%. For the same compound, the level, % of control at 10 µM in [2] amounted to 97%.

For the compound `CC1=C(/C=C/C(C)=C/C=C/C(C)=C/C(=O)O)C(C)(C)CCC1` [TRETINOIN], the level, % of control at 1 µM in experiment [1] was determined as 11%.
